pKi: −log10 of the molar value.
What was measured:
[1] = Plasma clearance in Male Sprague-Dawley rats after intravenous administration at a dose of 10 mg/kg; format: ADME, organism-based; parameters: dose 10 mg/kg, route intravenous; conditions: rat
In short: (§1)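 PK: male Sprague–Dawley rats (n = 3 per sampling time) given saline solution as rapid iv bolus via caudal vein; Beagle dogs (n = 2) given constant-rate iv infusion over 15 min via saphenous vein. Plasma collected into lithium heparin; drug measured by LCMS with internal standard after solid-phase extraction at pH 6.0. Parameters derived by computational PK analysis.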

[2] = Oral bioavailability in Beagle dogs after Per oral administration at dose of 50(mg/kg); format: ADME, organism-based, Canis lupus familiaris; conditions: dog, in vivo, 10 mg/kg, in the assay text read “10(mg/kg)” for “50(mg/kg)”
In short: (§2)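 Oral bioavailability: compound in water given by gavage to male Sprague–Dawley rats (n = 3 per sampling time) and Beagle dogs (n = 2). Plasma collected into lithium heparin (dog saphenous cannula, conscious; rat vena cava under halothane). Drug quantified by LCMS, compared with iv saline dosing; parameters from computational PK analysis.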

[3] = Alpha-elimination half-life in Male Sprague-Dawley rats after intravenous administration at a dose of 10 mg/kg; format: ADME, organism-based; parameters: dose 10 mg/kg, route intravenous; conditions: rat, in vivo; in short: as §1
[4] = Beta-elimination half-life in Male Sprague-Dawley rats after intravenous administration at a dose of 10 mg/kg; format: ADME, organism-based; parameters: dose 10 mg/kg, route intravenous; conditions: rat, in vivo; in short: as §1
[5] = Oral bioavailability in rat (Sprague-Dawley) (male) (dose 50 mg/kg p.o.); format: ADME, organism-based; conditions: in vivo; in short: as §2
[6] = Volume of distribution in Male Sprague-Dawley rats after intravenous administration at a dose of 10 mg/kg; format: ADME, organism-based; parameters: dose 10 mg/kg, route intravenous; conditions: rat, in vivo, read-out: Volume; in short: as §1
[7] = biological target: T1, Coagulation factor VII (Homo sapiens) (UniProt P08709); assay: Percentage inhibition of Coagulation factor VIIa (FVIIa) at a concentration of 10 X E-4 M from human plasma; format: cell-free
T1 sequence (whole entry): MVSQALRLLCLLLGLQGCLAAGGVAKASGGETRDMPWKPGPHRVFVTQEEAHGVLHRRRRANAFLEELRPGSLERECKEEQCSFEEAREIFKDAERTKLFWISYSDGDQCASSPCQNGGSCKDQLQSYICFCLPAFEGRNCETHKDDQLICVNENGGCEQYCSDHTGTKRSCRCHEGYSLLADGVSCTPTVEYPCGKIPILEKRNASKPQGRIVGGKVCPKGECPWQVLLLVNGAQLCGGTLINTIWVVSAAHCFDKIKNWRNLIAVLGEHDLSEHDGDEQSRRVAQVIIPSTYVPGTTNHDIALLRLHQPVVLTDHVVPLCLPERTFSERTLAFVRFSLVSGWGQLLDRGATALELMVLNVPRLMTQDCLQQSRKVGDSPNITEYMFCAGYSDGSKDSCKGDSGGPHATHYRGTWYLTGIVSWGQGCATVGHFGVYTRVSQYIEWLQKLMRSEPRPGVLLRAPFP
In short: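 Human plasma FVIIa, 0.06 μg/mL final, plus recombinant tissue factor at 0.12 μg/mL final; substrate N-methylsulfonyl-D-Phe-Pro-Arg-pNA. Buffer 50 mM TRIS/100 mM NaCl pH 7.5. Compound preincubated with enzyme 15 min at room temperature, then substrate added; 30 min at 30 °C; OD 405 nm; percentage inhibition from triplicates.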

Coagulation factor X = Coagulation factor X (Bos taurus, UniProt P00743); assay: Inhibitory effect on Coagulation factor Xa (FXa) from bovine plasma; format: cell-free
Sequence of Coagulation factor X (P00743 41-180 limits assumed): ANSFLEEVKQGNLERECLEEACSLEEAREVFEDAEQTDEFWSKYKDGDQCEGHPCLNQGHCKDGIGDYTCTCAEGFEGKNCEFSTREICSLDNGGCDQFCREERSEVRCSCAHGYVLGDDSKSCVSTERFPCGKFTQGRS
Sequence of Coagulation factor X (P00743 234-492 limits assumed): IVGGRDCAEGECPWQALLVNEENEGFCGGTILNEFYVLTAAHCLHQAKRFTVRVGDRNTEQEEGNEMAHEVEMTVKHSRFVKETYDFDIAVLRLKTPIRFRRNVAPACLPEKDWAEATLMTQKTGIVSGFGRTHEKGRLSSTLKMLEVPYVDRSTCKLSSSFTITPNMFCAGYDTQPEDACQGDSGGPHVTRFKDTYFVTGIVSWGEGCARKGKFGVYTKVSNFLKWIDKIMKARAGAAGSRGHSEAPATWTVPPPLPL
In short: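 Bovine plasma FXa, 0.02 U/mL final, with S2222 at 0.2 mM final, in 50 mM HEPES/150 mM NaCl pH 7.5. Aqueous compound dilutions preincubated with enzyme 15 min at room temperature, then substrate added; OD 405 nm read after 30 min at 30 °C. IC50 from triplicate eight-concentration curves; Ki via Cheng–Prusoff using substrate Km.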

Prothrombin [8] = biological target: T2, Prothrombin (Homo sapiens, UniProt P00734); assay: In vitro inhibition of human thrombin.
Serine protease 1 [9] = biological target: T3, Serine protease 1 (Homo sapiens, UniProt P07477); assay: In vitro inhibition of human trypsin.
T3 sequence (P07477 whole entry): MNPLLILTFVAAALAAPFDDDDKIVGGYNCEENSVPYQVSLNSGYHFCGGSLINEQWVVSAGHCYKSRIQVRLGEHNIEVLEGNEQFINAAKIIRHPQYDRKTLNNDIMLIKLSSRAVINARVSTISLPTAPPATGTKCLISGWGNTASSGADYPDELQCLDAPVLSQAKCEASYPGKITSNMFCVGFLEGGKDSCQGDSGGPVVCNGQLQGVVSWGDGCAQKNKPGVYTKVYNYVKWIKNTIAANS
In short: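 Human pancreatic trypsin, chromogenic substrate S2222, 50 mM HEPES/150 mM NaCl pH 8.0. Kinetic assay over 15 min after starting with substrate at four concentrations. Ki taken from 1/V versus 1/S plot.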

[10] = Plasma clearance in Beagle dogs after intravenous administration at a dose of 1 mg/kg; conditions: dog
[11] = Volume of distribution in Beagle dogs after intravenous administration at a dose of 1 mg/kg; conditions: dog, in vivo
[12] = Beta-elimination half-life in Beagle dogs after intravenous administration at a dose of 1 mg/kg; conditions: dog, in vivo
[13] = Alpha-elimination half-life in Beagle dogs after intravenous administration at a dose of 1 mg/kg; conditions: dog, in vivo
Prothrombin [14] = biological target: T2, Prothrombin; assay: Percentage inhibition against of human thrombin at dose of 10 X E-6 M
Serine protease 1 [15] = biological target: T3, Serine protease 1; assay: Percentage inhibition against human trypsin at dose of 10 X E-5 M
Prothrombin [16] = biological target: T2, Prothrombin; assay: Percentage inhibition against human thrombin at dose of 10 X E-6 M
Serine protease 1 [17] = biological target: T3, Serine protease 1; assay: Percentage inhibition against human trypsin at dose of 10 X E-4 M
[18] = Oral bioavailability in Beagle dogs after Per oral administration at dose of 2(mg/kg); format: ADME, organism-based, Canis lupus familiaris; conditions: dog, in vivo; in short: as §2
[19] = Plasma clearance in Beagle dogs after intravenous administration at a dose of 1 mg/kg; format: ADME, organism-based, Canis lupus familiaris; parameters: dose 1 mg/kg, route intravenous; conditions: dog; in short: as §1
[20] = Volume of distribution in Beagle dogs after intravenous administration at a dose of 1 mg/kg; format: ADME, organism-based, Canis lupus familiaris; parameters: dose 1 mg/kg, route intravenous; conditions: dog, in vivo, read-out: Volume; in short: as §1
[21] = Beta-elimination half-life in Beagle dogs after intravenous administration at a dose of 1 mg/kg; format: ADME, organism-based, Canis lupus familiaris; parameters: dose 1 mg/kg, route intravenous; conditions: dog, in vivo; in short: as §1
Serine protease 1 [22] = biological target: T3, Serine protease 1; assay: Percentage inhibition effect human trypsin at dose of 10 X E-4 M
Prothrombin [23] = biological target: T2, Prothrombin; assay: Percentage inhibition effect of human thrombin at dose of 10 X E-6 M

Row | Structure (SMILES) | pKi (Prothrombin [8]) | pKi (Serine protease 1 [9]) | other results
1 | N=C(N)N1CCC(OCCC2CCCCN2C(=O)[C@H](CC(=O)O)NC2CCOCC2)CC1 (stereo partly specified) | – | – | inhibition (Prothrombin [14]): 42%; inhibition (Serine protease 1 [15]): 23%
2 | CN(C1CCCCC1)[C@@H](CCC(=O)O)C(=O)N1CCCC[C@H]1CCOC1CCN(C(=N)N)CC1 | 8.74 | 6.26 | –
3 | N=C(N)N1CCC(OCCC2CCCCN2C(=O)[C@@H](CC2CCCCC2)NCC(=O)O)CC1 (stereo partly specified) | 9.02 | 6.43 | –
4 | N=C(N)N1CCC(OCCC2CCCCN2C(=O)[C@H](CC(=O)O)NCC2CCCCC2)CC1 (stereo partly specified) | 7.80 | 5.80 | –
5 | CN(C1CCCOC1)[C@@H](CC(=O)O)C(=O)N1CCCC[C@H]1CCOC1CCN(C(=N)N)CC1 (stereo partly specified) | – | – | inhibition (Prothrombin [14]): 16%; inhibition (Serine protease 1 [17]): 48%
6 | N=C(N)c1ccc(OCC[C@H]2CCCCN2C(=O)[C@@H](CC2CCCCC2)NCC(=O)O)cc1 | 6.92 | 5.14 | –
7 | CN(C1CCCCCC1)[C@@H](CC(=O)O)C(=O)N1CCCC[C@H]1CCOC1CCN(C(=N)N)CC1 | 9.28 | 6.09 | –
8 | CCC(CC)N[C@@H](CC(=O)O)C(=O)N1CCCC[C@H]1CCOC1CCN(C(=N)N)CC1 | 8.01 | 5.85 | –
9 | N=C(N)N1CCC(OCCC2CCCCN2C(=O)[C@H](CC(=O)O)NC2CCCCCCC2)CC1 (stereo partly specified) | 8.89 | 6.14 | –
10 | N=C(N)c1ccc(OCC[C@@H]2CCCCN2C(=O)[C@@H](CC2CCCCC2)NCC(=O)O)cc1 | 9.43 | 7.05 | –
11 | CN(C1CCC=CCC1)[C@@H](CC(=O)O)C(=O)N1CCCC[C@H]1CCOC1CCN(C(=N)N)CC1 | 9.10 | 5.96 | –
12 | CC1=CCN(C(=O)[C@H](Cc2cccc(C(=N)N)c2)NS(=O)(=O)c2ccc3c(c2)CCN(C)CC3)[C@@H](C(=O)O)C1 | – | – | clearance [1]: 11 mL/min/kg; half-life [4]: 48 min; bioavailability [5]: 16%; Vd [6]: 0.6 L/kg; bioavailability [18]: 37%; clearance [19]: 6.9 mL/min/kg; Vd [20]: 0.53 L/kg; half-life [21]: 54 min
13 | CN(C)CCN(C1CCCCC1)[C@@H](CC(=O)O)C(=O)N1CCCCC1CCOC1CCN(C(=N)N)CC1 (stereo partly specified) | – | – | inhibition (Serine protease 1 [22]): 0%; inhibition (Prothrombin [23]): 0%

More lines, main results first:

Row | pKi (Prothrombin [8]) | pKi (Serine protease 1 [9]) | Structure (SMILES) | other results
14 | 8.66 | 5.71 | CN(C1CCCCC1)[C@@H](CC(=O)O)C(=O)N1CCCC[C@H]1CCOC1CCN(C(=N)N)CC1 | clearance [1]: 21.2 mL/min/kg; bioavailability [2]: 9%; half-life [3]: 7.2 min; half-life [4]: 48 min; bioavailability [5]: 2%; Vd [6]: 0.31 L/kg; inhibition [7]: 38.7%; pKi (Coagulation factor X): 5.30; clearance [10]: 6.4 mL/min/kg; Vd [11]: 0.53 L/kg; half-life [12]: 60 min; half-life [13]: 9.6 min
15 | 6.43 | 5.10 | N=C(N)N1CCC(OCCC2CCCCN2C(=O)[C@@H](Cc2ccccc2)NCC(=O)O)CC1 (stereo partly specified) | –
16 | 7.80 | 5.30 | CCN(C1CCCCC1)[C@@H](CC(=O)O)C(=O)N1CCCCC1CCOC1CCN(C(=N)N)CC1 (stereo partly specified) | –
17 | – | 5.04 | N=C(N)N1CCC(OCC[C@@H]2CCCCN2C(=O)[C@H](CC(=O)O)NCc2ccccc2)CC1 | inhibition (Prothrombin [16]): 24%
18 | 7.82 | – | CCS(=O)(=O)N[C@H](Cc1ccccc1)C(=O)N1CCC[C@H]1C(=O)NCC1CCN(C(=N)N)CC1 | –
19 | 7.49 | 5.30 | N=C(N)N1CCC(OCCC2CCCCN2C(=O)[C@H](CC(=O)O)NC2CCCC2)CC1 (stereo partly specified) | –
20 | 7.05 | 5.32 | CN1CCC(N[C@@H](CC(=O)O)C(=O)N2CCCC[C@H]2CCOC2CCN(C(=N)N)CC2)CC1 | –
21 | 8.15 | 5.54 | N=C(N)N1CCC(OCCC2CCCCN2C(=O)[C@H](CC(=O)O)NC2CCCCC2)CC1 (stereo partly specified) | –
22 | 8.96 | 6.15 | N=C(N)N1CCC(OCC[C@@H]2CCCCN2C(=O)[C@H](CC(=O)O)NC2CCCCCC2)CC1 | –

From ChEMBL document CHEMBL1135990, “Design of selective thrombin inhibitors based on the (R)-Phe-Pro-Arg sequence” (J Med Chem, 2002)
